Reference: ChEMBL document CHEMBL1126969, “Antipsoriatic anthrones with modulated redox properties. 1. Novel 10-substituted 1,8-dihydroxy-9(10H)-anthracenones as inhibitors of 5-lipoxygenase” (J Med Chem, 1993)

Tests used:
[1] = molecular target: T1, Arachidonate 5-lipoxygenase (Bos taurus) (UniProt Q9BEG3); assay: Inhibitory activity against 5-lipoxygenase (inhibition of 5-HETE and LTB4 biosynthesis) in bovine polymorphonuclear leukocytes (PMNL); assay type: cell-based; settings: concentration not given here
T1 sequence (whole entry): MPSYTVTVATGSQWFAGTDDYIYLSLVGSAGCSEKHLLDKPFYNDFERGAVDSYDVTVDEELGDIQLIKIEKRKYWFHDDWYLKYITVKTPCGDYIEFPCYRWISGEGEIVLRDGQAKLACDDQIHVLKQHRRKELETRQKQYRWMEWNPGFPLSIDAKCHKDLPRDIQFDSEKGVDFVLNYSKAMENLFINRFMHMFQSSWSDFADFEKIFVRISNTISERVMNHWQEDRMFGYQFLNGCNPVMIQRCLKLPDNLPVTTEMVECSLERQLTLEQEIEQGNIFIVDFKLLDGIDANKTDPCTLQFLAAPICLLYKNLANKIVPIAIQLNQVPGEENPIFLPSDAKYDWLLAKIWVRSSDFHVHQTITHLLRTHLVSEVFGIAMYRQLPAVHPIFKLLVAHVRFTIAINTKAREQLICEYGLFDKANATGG
Procedure, shortened: (§1)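 Bovine PMNL from EDTA blood, platelets removed, 1×10^7 cells/mL in PBS pH 7.4. Compound (DMSO, 0.4% final) preincubated 15 min at 37 °C, then stimulated with CaCl2 2 mM and A23187 20 μM for 10 min. Stopped with methanol/acetonitrile containing NDGA and PGB2 marker. LTB4 (280 nm) and 5-HETE (232 nm) quantified by RP-HPLC against internal and external standards.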

[2] = Deoxyribose-damaging property as a measure of hydroxyl-radical formation (uM test compound)
[3] = Reducing activity against 2,2-diphenyl-1-picrylhydrazyl; assay type: ADME
[4] = Reducing activity against 2,2-diphenyl-1-picrylhydrazyl with an equimolar amount of the test compound; c = Not reactive; assay type: ADME
[5] = molecular target: T1, Arachidonate 5-lipoxygenase (Bos taurus); assay: Inhibitory activity against 5-lipoxygenase (inhibition of 5-HETE and LTB4 biosynthesis) in bovine polymorphonuclear leukocytes (PMNL) at 30 uM; assay type: cell-based; procedure, shortened: as §1
[6] = (§2) Deoxyribose-damaging property as a measure of hydroxyl-radical formation (uM of malondialdehyde/mmol of deoxyribose released by 75 uM test compound)
Procedure, shortened: (§3)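 2-Deoxy-D-ribose (2 mM) with FeCl3 (0.1 mM) in 30 mM KH2PO4-KOH buffer pH 7.4, compound at 75 μM final (acetonitrile vehicle, fresh stocks), 2 h at 37 °C. TBA/trichloroacetic acid added, heated 100 °C 15 min, acidified, extracted into butanol, A532 read. Calibrated against malondialdehyde standard; expressed as μmol MDA/mmol deoxyribose.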

[7] = molecular target: T2, Arachidonate 5-lipoxygenase (Bos taurus, UniProt Q9BEG3); assay: Inhibitory activity against 5-lipoxygenase (inhibition of 5-HETE and LTB4 biosynthesis) in bovine polymorphonuclear leukocytes (PMNL).; assay type: cell-based
T2 sequence (Q9BEG3 whole entry): T1 sequence (whole entry)

[8] = as §2; assay type: ADME; procedure, shortened: as §3

Row | Deoxyribose degradation (uM of MDA mM-1) [2] | kDPPH [3] [M⁻¹ s⁻¹] | inhibition [5] [%] | IC50 [7] [µM] | SMILES | also measured
1 | < 0.15 | < 1 | – | – | COc1ccc(CCC=C2c3cccc(O)c3C(=O)c3c(O)cccc32)cc1 | inhibition [1]: 24%
2 | < 0.2 | 8.7 | – | 17 | COc1ccc(CCC(=O)C2c3cccc(O)c3C(=O)c3c(O)cccc32)cc1OC | –
3 | < 0.15 | < 1 | 33 | – | O=C1c2c(O)cccc2C(=Cc2ccc(C(F)(F)F)cc2)c2cccc(O)c21 | –
4 | < 0.15 | < 1 | – | 2 | O=C1c2c(O)cccc2C(=Cc2ccc([N+](=O)[O-])cc2)c2cccc(O)c21 | –
5 | < 0.15 | < 1 | 23 | – | Cc1ccc(C=C2c3cccc(O)c3C(=O)c3c(O)cccc32)cc1 | –
6 | < 0.2 | 10.3 | – | – | COc1cc(CCC(=O)C2c3cccc(O)c3C(=O)c3c(O)cccc32)cc(OC)c1OC | –
7 | < 0.15 | < 1 | 21 | – | O=C1c2c(O)cccc2C(=CCCCc2ccccc2)c2cccc(O)c21 | –
8 | < 0.2 | 15.1 | – | 0.5 | COc1ccc(CC(=O)C2c3cccc(O)c3C(=O)c3c(O)cccc32)cc1 | –
9 | < 0.15 | < 1 | < 10 | – | COC(=O)c1ccc(C=C2c3cccc(O)c3C(=O)c3c(O)cccc32)cc1 | –
10 | < 0.15 | < 1 | < 10 | – | COc1ccc(C=C2c3cccc(O)c3C(=O)c3c(O)cccc32)cc1 | –
11 | 0.36 | 14.7 | – | – | O=C1c2c(O)cccc2C(C(=O)Cc2ccc(O)cc2)c2cccc(O)c21 | –
12 | < 0.2 | 8.8 | – | 2 | O=C1c2c(O)cccc2C(C(=O)CCc2ccc(OCc3ccccc3)cc2)c2cccc(O)c21 | –
13 | < 0.2 | > 100 | – | – | CC(C)(C)c1cc(CC(=O)C2c3cccc(O)c3C(=O)c3c(O)cccc32)cc(C(C)(C)C)c1O | –
14 | – | > 100 | – | 6 | O=C1c2c(O)cccc2C(C(=O)/C=C/c2ccc([N+](=O)[O-])cc2)c2cccc(O)c21 | Deoxyribose degradation (uM of MDA mM-1) [6]: 0.88
15 | 0.24 | 7 | – | 33 | CCCC(=O)C1c2cccc(O)c2C(=O)c2c(O)cccc21 [BUTANTRONE] | –
16 | < 0.2 | 63.7 | – | – | O=C1c2c(O)cccc2C(C(=O)Cc2ccc([N+](=O)[O-])cc2)c2cccc(O)c21 | –
17 | < 0.2 | 10.1 | – | 2 | O=C1c2c(O)cccc2C(C(=O)CCCCc2ccccc2)c2cccc(O)c21 | –
18 | – | > 100 | – | 11 | O=C1c2c(O)cccc2C(C(=O)Cc2ccc(O)c(O)c2)c2cccc(O)c21 | Deoxyribose degradation (uM of MDA mM-1) [6]: 6.26
19 | < 0.15 | < 1 | 10 | – | COc1cc(C=C2c3cccc(O)c3C(=O)c3c(O)cccc32)cc(OC)c1OC | –
20 | – | > 100 | – | – | O=C1c2c(O)cccc2C(C(=O)Cc2cc(O)c(O)c(O)c2)c2cccc(O)c21 | Deoxyribose degradation (uM of MDA mM-1) [6]: 2.99
21 | < 0.15 | < 1 | < 10 | – | COc1ccc(C=C2c3cccc(O)c3C(=O)c3c(O)cccc32)cc1OC | –
22 | < 0.2 | 10.3 | – | – | O=C1c2c(O)cccc2C(C(=O)CCc2ccccc2)c2cccc(O)c21 | –

Row | Deoxyribose degradation (uM of MDA mM-1) [2] | kDPPH [3] [M⁻¹ s⁻¹] | inhibition [5] [%] | IC50 [7] [µM] | SMILES | also measured
23 | < 0.2 | 15 | 34 | – | O=C1c2c(O)cccc2C(C(=O)Cc2ccc(OCc3ccccc3)c(OCc3ccccc3)c2)c2cccc(O)c21 | –
24 | 2.5 | 7.8 | – | 1 | O=C1c2c(O)cccc2C(C(=O)CCc2ccc(O)cc2)c2cccc(O)c21 | –
25 | < 0.15 | < 1 | – | – | O=C1c2c(O)cccc2C(=CCCc2ccccc2)c2cccc(O)c21 | –
26 | – | 24.2 | – | – | O=C1c2c(O)cccc2Cc2cccc(O)c21 [ANTHRALIN] | –
27 | – | > 100 | – | 0.4 | O=C1c2c(O)cccc2C(=Cc2cc(O)c(O)c(O)c2)c2cccc(O)c21 | Deoxyribose degradation [8]: 6.03 uM of MDA mM-1
28 | < 0.15 | < 1 | 34 | – | N#Cc1ccc(C=C2c3cccc(O)c3C(=O)c3c(O)cccc32)cc1 | –
29 | – | > 100 | – | – | O=C1c2c(O)cccc2C(C(=O)/C=C/c2ccccc2)c2cccc(O)c21 | Deoxyribose degradation (uM of MDA mM-1) [6]: 1.66
30 | – | > 100 | – | 0.5 | O=C1c2c(O)cccc2C(=Cc2ccc(O)c(O)c2)c2cccc(O)c21 | Deoxyribose degradation (uM of MDA mM-1) [6]: 0.44
31 | < 0.15 | < 1 | < 10 | – | O=C(O)c1ccc(C=C2c3cccc(O)c3C(=O)c3c(O)cccc32)cc1 | –
32 | < 0.2 | 16.4 | – | – | O=C1c2c(O)cccc2C(C(=O)Cc2ccccc2)c2cccc(O)c21 | –
33 | – | – | – | – | COc1c(OC)c(OC(C)=O)c2cc(Cl)ccc2c1OC(C)=O [LONAPALENE] | kDPPH [4]: Not Active; Deoxyribose degradation (uM of MDA mM-1) [6]: < 0.15
34 | < 0.2 | 13.3 | – | 0.6 | O=C1c2c(O)cccc2C(C(=O)Cc2ccc(OCc3ccccc3)cc2)c2cccc(O)c21 | –
35 | < 0.15 | > 100 | – | 4 | O=C1c2c(O)cccc2C(=Cc2ccc(O)cc2)c2cccc(O)c21 | –
36 | < 0.15 | < 1 | 34 | – | O=C1c2c(O)cccc2C(=Cc2ccccc2)c2cccc(O)c21 | –
37 | – | > 100 | – | – | CC(Cc1ccc(O)c(O)c1)C(C)Cc1ccc(O)c(O)c1 (configuration not stated) [NORDIHYDROGUAIARETIC ACID] | Deoxyribose degradation (uM of MDA mM-1) [6]: 0.23
38 | < 0.15 | < 1 | 30 | – | O=C1c2c(O)cccc2C(=CCc2ccccc2)c2cccc(O)c21 | –
39 | – | > 100 | – | 3 | COc1cccc(/C=C/C(=O)C2c3cccc(O)c3C(=O)c3c(O)cccc32)c1 | –
40 | < 0.15 | < 1 | 0 | – | O=C1c2c(O)cccc2C(=CCCCCc2ccccc2)c2cccc(O)c21 | –
41 | < 0.2 | 10.1 | – | 0.3 | O=C1c2c(O)cccc2C(C(=O)CCCc2ccccc2)c2cccc(O)c21 | –
42 | 1.4 | 7.4 | – | 1 | COc1ccc(CCC(=O)C2c3cccc(O)c3C(=O)c3c(O)cccc32)cc1 | –
43 | – | 15.3 | – | – | O=C1c2c(O)cccc2C(C(=O)Cc2cc(OCc3ccccc3)c(OCc3ccccc3)c(OCc3ccccc3)c2)c2cccc(O)c21 | Deoxyribose degradation (uM of MDA mM-1) [6]: < 0.2

Row | SMILES | Deoxyribose degradation (uM of MDA mM-1) [2] | kDPPH [3] [M⁻¹ s⁻¹] | inhibition [5] [%] | IC50 [7] [µM] | also measured
44 | CC(=O)Oc1cccc2cc3cccc(OC(C)=O)c3c(OC(C)=O)c12 [TRIACETOXYANTHRENE] | – | – | 15 | – | kDPPH [4]: Not Active; Deoxyribose degradation (uM of MDA mM-1) [6]: < 0.15
